# Assay results taken from PMC6939458 (Cancer cell, 2019).
# Several values for one entry are separate records, joined by “and”; a condition that tells them apart may be missing. Equal entries are not always repeated.
# How the values were obtained:
# [1] = test system: γ-H2AX; assay: γ-H2AX staining; format: cell-based, human; details: 10 μM, 24-hour treatment
# In short: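 PC3 cells were fixed in 4% PFA and permeabilised with 0.5% Triton-X. They were then stained with anti-phospho-histone H2A.X (Ser139) antibody at 1:1000.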
# [2] = test system: Rat1 fibroblasts (HO15.19, TGR.1); assay: Cell viability, Rat1 fibroblasts; format: cell-based, rat; details: HO15.19 vs TGR.1
# In short: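 Myc-knockout HO15.19 and wild-type TGR.1 Rat-1 fibroblasts were kept in DMEM with 10% calf serum. They were seeded in 48-well plates at 1000 per well (HO15.19) or 3000 per well (TGR.1). After 2 to 7 days of treatment, viable cells were counted or MTS absorbance was read at 490 nm.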
# [3] = test system: MYC target gene expression; assay: RNA-seq and RT-qPCR gene expression; format: cell-based, human
# In short: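 MYCT58A cells were PC3 transduced with Flag-MYCT58A lentivirus and selected with 1.5 μg/ml puromycin. RT-qPCR used human MYC and 18S rRNA primers. For RNA-seq, PC3 cells were treated for 24 hr in triplicate and RNA was extracted after a PBS wash.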
# [4] = biological target: MYC/MAX interaction (Homo sapiens, UniProt P01106); assay: Co-immunoprecipitation and proximity ligation assay in PC3 cells; format: cell-based; details: 6 μM
# MYC/MAX interaction, sequence (P01106 16-454): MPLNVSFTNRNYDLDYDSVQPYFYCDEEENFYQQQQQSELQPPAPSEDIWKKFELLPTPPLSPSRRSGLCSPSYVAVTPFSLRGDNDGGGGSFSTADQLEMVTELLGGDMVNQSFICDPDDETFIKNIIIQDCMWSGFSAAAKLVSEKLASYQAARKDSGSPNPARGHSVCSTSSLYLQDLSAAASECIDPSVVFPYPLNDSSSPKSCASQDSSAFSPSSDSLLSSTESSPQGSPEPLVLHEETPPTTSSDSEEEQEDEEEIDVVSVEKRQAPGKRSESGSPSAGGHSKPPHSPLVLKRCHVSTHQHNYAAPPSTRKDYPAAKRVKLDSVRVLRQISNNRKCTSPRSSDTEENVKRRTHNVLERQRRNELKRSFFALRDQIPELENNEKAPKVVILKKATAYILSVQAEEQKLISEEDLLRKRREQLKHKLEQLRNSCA
# In short: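 For PLA, PC3 or PC3 T58A cells were grown in chamber slides and treated for 1 to 2 hr, then fixed in 4% PFA and permeabilised with 0.5% Triton-X. PLA signals per cell were counted by image analysis. For co-IP, cells were lysed in 20 mM Tris-HCl pH 8.0, 100 mM NaCl, 1 mM EDTA and 0.5% NP-40. Pellets were enzymatically sheared for 90 min at 4 °C and precipitates were analysed by western blot.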
# [5] = biological target: GSK3β-mediated MYC pT58 (Homo sapiens, UniProt P01106); assay: In vitro kinase assay; format: biochemical; details: 6 μM
# GSK3β-mediated MYC pT58, sequence (P01106 16-454): as above
# In short: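 Phosphorylation reactions were run in kinase buffer (25 mM Tris-HCl pH 7.5, 5 mM β-glycerophosphate, 2 mM DTT, 0.1 mM sodium vanadate, 10 mM MgCl₂) at room temperature for 2 hr in total.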
# [6] = test system: pheochromocytoma PC12 cells; assay: Cell viability, PC12 cells; format: cell-based; details: PC12, does not require MYC/MAX dimer for proliferation
# In short: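 PC12 cells were grown in F-12K with 2% heat-inactivated FBS and 12.5% horse serum. They were seeded at 1000 to 5000 cells per well in 96-well plates and treated for 2 to 7 days. Read-out was viable-cell count or MTS absorbance at 490 nm.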
# [7] = Pharmacokinetics of 361 in C57BL/6 mice; format: in vivo; details: male, C57BL/6, mouse, plasma, 50 mg/kg
# [8] = test system: MycCaP cells; assay: Caspase-3 and immunogenic cell death assays in MycCaP cells; format: cell-based, mouse
# In short: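 MycCaP cells exposed to 4 μM test compound for 72 hr; supernatants collected. Secreted ATP read by bioluminescent kit and HMGB1 by ELISA, with cell counts taken for quantification. Surface calreticulin: cells stained with rabbit anti-calreticulin (1:1000, 60 min), then Alexa Fluor 488 anti-rabbit (1 μg/ml), read by flow cytometry.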
# [9] = biological target: MYC (Homo sapiens, UniProt P01106, T73A); assay: Western blot of MYC protein level, stability and phosphorylation in cells; format: cell-based; details: 6 μM, PC3 cells expressing Flag-MYCT58A
# MYC (Homo sapiens, UniProt P01106, T73A), sequence (P01106 16-454 T73A): as the sequence (P01106 16-454) above, with T58A counted along it
# In short: (§1)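 PC3 cells, or PC3 stably expressing Flag-MYC, Flag-MYCT58A or Flag-MYCS62A (lentiviral, 1.5 μg/ml puromycin selection), were used. For stability, cells were pretreated 3 hr with compound or DMSO, then given cycloheximide and harvested at time points. MYC, pT58, pS62, GSK3β and pGSK3β S9 were detected by western blot over a time course. Band intensities were densitometrically quantified.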
# [10] = test system: MYC; assay: as above; format: cell-based, human
# In short: as §1
# [11] = test system: 468 kinases, including GSK3β; assay: KINOMEscan kinome screen; format: binding; details: 6 μM
# [12] = test system: human prostate cancer patient derived xenografts; assay: Prostate cancer PDX model; format: in vivo, mouse; details: 55 mg/kg/day, 3 consecutive days a week for 2 weeks
# In short: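 Minced fragments (~10 mm²) of prostate PDX TM00298 were implanted into the flanks of male NSG mice. Once grafts were measurable, test compound was given i.p. at 55 mg/kg/day on 3 consecutive days a week for two weeks. Tumour growth was expressed as percentage, n = 9 or 10 grafts.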
# [13] = test system: phosphatase inhibition screening panel; assay: Phosphatase inhibition screening panel; format: biochemical; details: 10-dose 3-fold serial dilutions starting at 100 μM
# In short: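 Run in 10-dose IC₅₀ mode, each compound tested singly, with a PTP1B inhibitor as control compound.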
# [14] = test system: MYC transcriptional activity (E-box-luciferase); assay: E-box luciferase reporter assay in vitro; format: cell-based
# In short: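 MycCaP cells stably carrying either MYC E-box-luciferase reporter or control mCherry-P2A-luciferase vector plated 10000 cells/well. Serial dilution of test compound added the next day; luminescence read by Steady-Glo after 4 hr treatment.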
# [15] = biological target: MYC353–439 (Homo sapiens, UniProt P01106); assay: Fluorescence polarization competition assay against 10074-G5; format: binding
# MYC353–439, sequence (P01106 368-454): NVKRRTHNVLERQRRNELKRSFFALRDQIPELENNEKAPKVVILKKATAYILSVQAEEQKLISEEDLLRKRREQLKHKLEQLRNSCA
# [16] = biological target: MYC (Homo sapiens, UniProt P01106); assay: Cellular thermal shift assay; format: cell-based
# MYC (Homo sapiens, UniProt P01106), sequence (P01106 16-454): as the sequence (P01106 16-454) above
# In short: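 PC3 cells (70–80% confluent; also PC3 stably expressing Flag-MYCT58A, puromycin 1.5 μg/ml selected) treated with test compound or DMSO for 30 min. Cells washed, resuspended in PBS with protease/phosphatase inhibitors plus the same compound dose, split into 7–10 aliquots (~1 million cells each), heated 2 min at graded temperatures, then 3 min room temperature. Lysates boiled 5 min at 90 °C; MYC quantified by Western blot densitometry to build melt curves.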
# [17] = biological target: MAX/MAX homodimer (Homo sapiens, UniProt P61244); assay: EMSA, MAX/MAX homodimer binding to E-box DNA; format: biochemical
# MAX/MAX homodimer, sequence (P61244 whole entry): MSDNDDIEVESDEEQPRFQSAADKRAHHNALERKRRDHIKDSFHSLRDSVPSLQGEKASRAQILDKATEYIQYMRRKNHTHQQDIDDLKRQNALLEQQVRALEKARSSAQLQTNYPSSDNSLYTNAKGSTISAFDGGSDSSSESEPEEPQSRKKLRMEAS
# [18] = biological target: MYC/MAX/DNA complex (Homo sapiens, UniProt P01106); assay: EMSA, MYC/MAX/DNA complex formation; format: biochemical
# MYC/MAX/DNA complex, sequence (P01106 368-454, one chain of several): as the sequence (P01106 368-454) above
smiles,measurement,setting,value
"Cn1nc(C(F)(F)F)cc1-c1ccc(OCc2ccc(Cl)cc2)c(-c2cc(C(F)(F)F)cc(C(F)(F)F)c2)c1O [Compound 361, 6-((4-chlorobenzyl)oxy)-3-(1-methyl-3-(trifluoromethyl)-1H-pyrazol-5-yl)-3’,5’-bis(trifluoromethyl)-[1,1’-biphenyl]-2-ol]",induction of γ-H2AX,[1],did not observe induction
same,sensitivity of Myc knockout versus wild-type fibroblasts,[2],more resistant
same,MYC mRNA levels,[3],not altered
same,expression of MYC target genes CDC25A and MYB,"[3]; 6 μM, 24 hr, MYCT58A-expressing cells",potently suppressed
same,"MYC target gene expression (GSEA, six gene sets)","[3]; 6 μM, 24 hr, RNA-seq",significantly down regulated in all gene sets
same,MYCT58A/MAX interactions (PLA),[4]; MYCT58A-expressing PC3 cells,disrupted
same,MYC/MAX interaction by co-IP and PLA,"[4]; PC3 cells, 1 hr",disruption of the MYC/MAX interaction
same,pT58 levels in in vitro kinase assay,[5],significantly increased pT58 levels
same,effect on cell viability,[6],little effect
same,Cmax,[7]; ip,27200 ng/mL and 46 µM
same,concentration at 24 hr,[7]; ip,12700 ng/mL and 21 µM
same,half-life,[7]; ip,44 h
same,Cmax,[7]; po,13900 ng/mL and 23 µM
same,concentration at 24 hr,[7]; po,9 µM and 5280 ng/mL
same,half-life,[7]; po,20 h
same,markers of immunogenic cell death,"[8]; 4 μM, 72 hr","significant upregulation of cell surface calreticulin expression, and release of HMGB1 and ATP"
same,"cancer cell death, caspase-3",[8]; 6 μM,induces cancer cell death with activated caspase-3 expression
same,degradation of MYCT58A mutant,[9],not readily degraded
same,phosphorylation of β-Catenin at S33/37/T41,[10],did not affect
same,MYC T58 and S62 phosphorylation,"[10]; 6 μM, PC3 cells",selectively increased T58 but not S62 phosphorylation
same,regulatory GSK3β S9 phosphorylation,[10]; PC3 cells,did not affect
same,"MYC, MYCN and MAX protein levels",[10]; multiple cell lines expressing MYC and MYCN,"reduction in MYC and MYCN, but not MAX, protein levels"
same,kinome screen result,[11],negative
same,anti-tumor efficacy,[12],confirmed 361 anti-tumor efficacy
same,phosphatase inhibition screening panel result,[13],negative
same,E-box-luciferase versus CMV-luciferase activity in vitro,[14],selectively inhibited E-box-luciferase but not CMV-luciferase activity
same,Kd,[15],3.2 µM
same,interaction with MYCT58A by CETSA,"[16]; 6 μM, MYCT58A-expressing PC3 cells",can interact
same,thermal stability of MYC protein (CETSA),"[16]; PC3 cells, 30 min, 361 4–10 μM, G5 15–60 μM, 360 6 μM",significant thermal destabilization
same,MAX/MAX homodimer binding to E-box DNA,[17],but not the closely related MAX/MAX homodimer
same,disruption of MYC/MAX/DNA complex formation,[18]; EMSA,impaired
same,activity in vitro,[18]; EMSA and cell viability assays,active
